{"source": "ChEMBL document CHEMBL1147747", "about": "“HIV integrase inhibitors with nucleobase scaffolds: discovery of a highly potent anti-HIV agent” (J Med Chem, 2006)", "key": {"[1]": {"experiment": "Therapeutic index (TI=CC50/IC50) in HIV1 TEKI at 1 uM", "type": "cell-based", "settings": "PBMC infected with HIV-1 TEKI; read-out: Ratio CC50/IC50", "outline": "(§1)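 Therapeutic index was calculated as CC50/IC50 from the PBMC assay, using HIV-1 NL4-3 or HIV-1 TEKI. Cell viability gave CC50, and antiviral readout gave IC50. Triplicate serial ½log10 dilutions were used, with a high test concentration of 200 μM or 1 μM.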"}, "[2]": {"system": "PBMC", "experiment": "Antiviral activity against HIV1 NL4-3 replication in PBMC at 1 uM", "type": "functional, cell-based", "settings": "Homo sapiens, NL4-3, PBMC", "outline": "(§2)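 PBMC cell-based microtiter anti-HIV assay against clinical isolate HIV-1 TEKI (NSI phenotype) or HIV-1 NL4-3 (SI phenotype). Test materials were run in triplicate as serial ½log10 dilutions, six to nine concentrations, from a stated high concentration (200 μM or 1 μM). IC50 and IC90 were determined, with cell viability measured in parallel. AZT was the MOI-sensitive positive control.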"}, "[3]": {"experiment": "Therapeutic index (TI=CC50/IC50) in HIV1 NL4-3 at uM", "type": "cell-based", "settings": "PBMC infected with HIV-1 NL4-3; read-out: Ratio CC50/IC50", "outline": "as §1"}, "[4]": {"system": "HeLa", "experiment": "Anti HIV activity against HIV1 NL4-3 in HeLa-CD4-LTR-beta-gal cells in MAGI-X4 assay", "type": "functional, cell-based", "outline": "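MAGI-X4 assay in HeLa-CD4-LTR-β-gal cells infected with HIV-1 NL4-3. Detects blocks in replication up to and including Tat transactivation of the LTR. Triplicate determinations over serial ½log10 dilutions (six to nine concentrations). AZT served as positive control.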"}, "[5]": {"system": "PBMC", "experiment": "Antiviral activity against HIV1 TEKI replication in PBMC at 1 uM", "type": "functional, cell-based", "settings": "Homo sapiens", "outline": "as §2"}, "[6]": {"system": "PBMC", "experiment": "Antiviral activity against HIV1 NL4-3 replication in PBMC at 200 uM", "type": "functional, cell-based", "settings": "Homo sapiens, NL4-3, PBMC", "outline": "as §2"}, "[7]": {"system": "HeLa", "experiment": "Cytotoxicity against HeLa-CD4-LTR-beta-gal cells at 200 uM", "type": "functional, cell-based", "settings": "Homo sapiens", "outline": "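Cytotoxicity was measured in HeLa-CD4-LTR-β-gal cells within the MAGI-X4 assay. Up to 200 μM was tested, in triplicate, as serial ½log10 dilutions.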"}, "[8]": {"experiment": "in vitro", "settings": "PBMC infected with HIV-1 NL4-3"}, "[9]": {"experiment": "in vitro", "settings": "PBMC infected with HIV-1 TEKI"}, "[10]": {"target": "T1, Human immunodeficiency virus type 1 integrase (Human immunodeficiency virus 1, UniProt Q7ZJM1)", "T1 sequence (Q7ZJM1 whole entry)": "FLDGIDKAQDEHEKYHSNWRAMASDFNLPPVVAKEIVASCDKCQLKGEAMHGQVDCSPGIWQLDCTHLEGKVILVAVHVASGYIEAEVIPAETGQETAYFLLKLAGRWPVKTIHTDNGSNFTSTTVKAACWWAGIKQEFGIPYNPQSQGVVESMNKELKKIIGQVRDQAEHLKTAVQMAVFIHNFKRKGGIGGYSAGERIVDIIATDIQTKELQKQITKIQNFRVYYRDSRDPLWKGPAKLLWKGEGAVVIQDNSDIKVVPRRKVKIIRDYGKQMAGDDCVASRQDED", "experiment": "Inhibition of strand transfer step of wt HIV1 integrase"}, "[11]": {"system": "PBMC", "experiment": "Antiviral activity against HIV1 TEKI replication in PBMC at 200 uM", "type": "functional, cell-based", "settings": "Homo sapiens", "outline": "as §2"}, "[12]": {"target": "T1, Human immunodeficiency virus type 1 integrase", "experiment": "Inhibition of 3' processing step of wt HIV1 integrase"}}, "note": "Active and inactive are the calls of the source. The calls are words filed in the database; no cut-off is given here.", "data": [{"smiles": "Cc1cn([C@H]2C[C@H](N=[N+]=[N-])[C@@H](CO)O2)c(=O)[nH]c1=O", "note": "[ZIDOVUDINE]", "values": [{"measurement": "selectivity ratio", "setting": "[1]", "result": "> 7140"}, {"measurement": "CC50", "setting": "[2]", "result": "> 1000", "unit": "nM"}, {"measurement": "IC50", "setting": "[2]", "result": 0.18, "unit": "nM"}, {"measurement": "selectivity ratio", "setting": "[3]", "result": "> 5560"}, {"measurement": "Activity", "setting": "[4]", "result": "Active"}, {"measurement": "CC50", "setting": "[5]", "result": "> 1000", "unit": "nM"}, {"measurement": "IC50", "setting": "[5]", "result": 0.14, "unit": "nM"}]}, {"smiles": "O=C(O)C(=O)/C=C(\\O)c1cn(Cc2ccccc2)c(=O)n(Cc2ccccc2)c1=O", "values": [{"measurement": "CC50", "setting": "[6]", "result": "> 200000", "unit": "nM"}, {"measurement": "CC90", "setting": "[6]", "result": "> 200000", "unit": "nM"}, {"measurement": "IC50", "setting": "[6]", "result": "< 20", "unit": "nM"}, {"measurement": "IC90", "setting": "[6]", "result": 1540, "unit": "nM"}, {"measurement": "Activity", "setting": "[7]", "result": "inactive"}, {"measurement": "selectivity ratio at 200 µM", "setting": "[8]", "result": "> 10000"}, {"measurement": "selectivity ratio at 200 µM", "setting": "[9]", "result": "> 4000"}, {"measurement": "IC50", "setting": "[10]", "result": 200, "unit": "nM"}, {"measurement": "CC50", "setting": "[11]", "result": "> 200000", "unit": "nM"}, {"measurement": "CC90", "setting": "[11]", "result": "> 200000", "unit": "nM"}, {"measurement": "IC50", "setting": "[11]", "result": 50, "unit": "nM"}, {"measurement": "IC90", "setting": "[11]", "result": 3910, "unit": "nM"}, {"measurement": "IC50", "setting": "[12]", "result": 3700, "unit": "nM"}, {"measurement": "Activity", "setting": "[4]", "result": "Active"}]}, {"smiles": "O=C(O)C(=O)/C=C(\\O)c1cn(Cc2ccc(F)cc2)c(=O)n(Cc2ccc(F)cc2)c1=O", "values": [{"measurement": "IC50", "setting": "[10]", "result": "< 700", "unit": "nM"}, {"measurement": "IC50", "setting": "[12]", "result": 3900, "unit": "nM"}]}, {"smiles": "O=C(O)C(=O)/C=C(\\O)c1cn(Cc2ccccc2)c(=O)[nH]c1=O", "values": [{"measurement": "IC50", "setting": "[10]", "result": 500, "unit": "nM"}, {"measurement": "IC50", "setting": "[12]", "result": 10000, "unit": "nM"}]}, {"smiles": "O=C(O)C(=O)/C=C(\\O)c1cn(Cc2ccccc2F)c(=O)n(Cc2ccccc2F)c1=O", "values": [{"measurement": "IC50", "setting": "[10]", "result": "< 600", "unit": "nM"}, {"measurement": "IC50", "setting": "[12]", "result": 4100, "unit": "nM"}]}, {"smiles": "CC(C)(C)NC(=O)[C@@H]1C[C@@H]2CCCC[C@@H]2CN1C[C@@H](O)[C@H](Cc1ccccc1)NC(=O)[C@H](CC(N)=O)NC(=O)c1ccc2ccccc2n1", "values": [{"measurement": "Activity", "setting": "[4]", "result": "inactive"}]}]}
